Data set [1] has as its system HepG2. The experiment in a line: Reduction of glucose consumption in insulin-resistant human HepG2 cells at 10 uM after 24 hrs by glucose oxidase method. It counts as functional, cell-based. The procedure, abridged: (§1)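 HepG2 cells in DMEM (22.2 mM glucose) with 10% FBS, exposed to 0.1 μM insulin from plating for 2 days. At confluence, given fresh 22.2 mM glucose DMEM with test agents for 24 h. Medium glucose measured by glucose oxidase. Consumption = blank minus remaining glucose, normalized to MTT. Three independent experiments.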

In data set [2] the test system is HepG2. As to the kind of experiment: Reduction of glucose consumption in insulin-resistant human HepG2 cells at 10 uM after 24 hrs by glucose oxidase method in presence of 0.1 uM of insulin. In kind it is functional, cell-based. The procedure, abridged:
as §1

For data set [3], the system named is 3T3-L1. The experiment in a line: Up-regulation of adiponectin expression in mouse 3T3L1 cells at 10 uM after 24 hrs by ELISA. In kind it is functional. The procedure, abridged:
(§2)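 3T3-L1 preadipocytes grown to 2 days post-confluence. Differentiated with 0.5 mM IBMX, 0.25 μM dexamethasone and 1 μg/mL insulin for 2 days, then insulin alone for 2 days, then 10% FBS DMEM. On day 12, treated 24 h; secreted adiponectin and leptin measured by ELISA. Three independent experiments.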

In data set [4] the test system is HepG2. The experiment in a line: Reduction of glucose consumption in insulin-resistant human HepG2 cells at 10 uM after 24 hrs by glucose oxidase method in presence of 22.2 mM of glucose. In kind it is functional, cell-based. The essentials:
as §1

The subject of data set [5] is 3T3-L1. As to the kind of experiment: Down-regulation of […] expression in mouse 3T3L1 cells at 10 uM after 24 hrs by ELISA. It counts as functional. The essentials:
as §2

The subject of data set [6] is Rattus norvegicus. As to the kind of experiment: Toxicity in Wistar rat high fat diet-induced NAFLD model assessed as effect on food intake at 150 mg/kg, po qd for 4 weeks. In kind it is organism-based. Set-up: dose 150 mg/kg, route oral. To be noted: in vivo, 672 h. The essentials:
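Male Wistar rats (160−180 g) fed high-fat diet (50.55% calories from fat), n = 10 per group. Dosed orally at 150 mg/kg/day for 4 weeks. Body, liver and fat weights and food intake recorded. Serum lipids, AST, ALT and glucose measured on a biochemistry analyzer. Fasting insulin measured by kit; adiponectin and leptin by ELISA. Mean ± SD; percent change vs HFD group.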

The source made the active and inactive calls. The rule behind the calls is not given here.

Regarding `O=C1NC(=O)C(=Cc2ccc(OC3CCN(c4ccc([N+](=O)[O-])cn4)CC3)cc2)C(=O)N1`, the result in data set [1] and in data set [2] was inactive.

`O=C1NC(=O)C(=Cc2ccc(OC3CCN(C(=O)c4cccc(Cl)n4)CC3)cc2)C(=O)N1`: the outcome in data set [1] and in data set [2] was inactive.

`O=C1NC(=O)C(=Cc2ccc(C(=O)N3CCC(Nc4cc([N+](=O)[O-])ccn4)CC3)cc2)C(=O)N1`: the outcome in data set [1] and in data set [2] was inactive.

On to `N#Cc1cccnc1N1CCC(Oc2ccc(C=C3C(=O)NC(=O)NC3=O)cc2)CC1`, for which the outcome in data set [1] and in data set [2] was inactive.

As for `CS(=O)(=O)N(Cc1ccc(C=C2C(=O)NC(=O)NC2=O)cc1)C1CCN(c2ccc([N+](=O)[O-])cn2)CC1`, the outcome in data set [1] and in data set [2] was inactive.

Turning to `O=C1NC(=O)C(=Cc2ccc(OC3CCN(c4ncccc4C(F)(F)F)CC3)cc2)C(=O)N1`, the result in data set [3], in data set [4] and in data set [2] was Active. In addition, the outcome in data set [5] was inactive.

Regarding `O=C1NC(=O)C(=Cc2ccc(OC3CCN(C(=O)c4ccc(OC(F)F)cc4)CC3)cc2)C(=O)N1`, the result in data set [1] and in data set [2] was inactive.

Consider `COc1cc(OC2CCN(c3ncccc3C#N)CC2)cc(OC)c1C=C1C(=O)NC(=S)NC1=O`, for which the result in data set [1] and in data set [2] was inactive.

Take `O=C1NC(=O)C(=Cc2ccc(OC3CCN(C(=O)c4ccc(Cl)cn4)CC3)cc2)C(=O)N1`: the result in data set [1] and in data set [2] was inactive.

In the case of `O=C1NC(=O)C(=Cc2ccc(C(=O)NC3CCN(c4ccc([N+](=O)[O-])cn4)CC3)cc2)C(=O)N1`, the result in data set [4] and in data set [2] was Active.

As for `N#Cc1cccnc1N1CCC(NC(=O)c2ccc(C=C3C(=O)NC(=O)NC3=O)cc2)CC1`, the result in data set [1] and in data set [2] was inactive.

Consider `CS(=O)(=O)N(Cc1ccc(C=C2C(=O)NC(=O)NC2=O)cc1)C1CCN(C(=O)c2cccc(OC(F)(F)C(F)F)c2)CC1`, for which the result in data set [1] and in data set [2] was inactive.

For the molecule `O=C1NC(=O)C(=Cc2ccc(C(=O)N3CCC(Nc4ccc([N+](=O)[O-])cn4)CC3)cc2)C(=O)N1`, the outcome in data set [1] and in data set [2] was inactive.

Regarding `O=C1NC(=O)C(=Cc2ccc(OC3CCN(c4ccc(C(F)(F)F)cn4)CC3)cc2)C(=O)N1`, the result in data set [1] and in data set [2] was inactive.

Consider `COC(=O)c1sccc1S(=O)(=O)N1CCC(Oc2ccc(C=C3C(=O)NC(=O)NC3=O)cc2F)CC1`, for which the outcome in data set [1] and in data set [2] was inactive.

For `CN(C)C(=N)N=C(N)N` [METFORMIN], the Activity entry in data set [6] is reported as “Non-toxic”.

Turning to `O=C1NC(=O)C(=Cc2ccc(OC3CCN(C(=O)c4cccc(C(F)(F)F)c4)CC3)cc2)C(=O)N1`, the outcome in data set [3], in data set [4] and in data set [2] was Active. Besides, in data set [5], the result was inactive.

Take `O=C1NC(=O)C(=Cc2ccc(OC3CCN(C(=O)c4ccccn4)CC3)cc2)C(=O)N1`: the result in data set [1] and in data set [2] was inactive.

Consider `O=C1NC(=O)C(=Cc2ccc(OC3CCN(c4ncccc4C(F)(F)F)CC3)c(F)c2)C(=O)N1`, for which the result in data set [1] and in data set [2] was inactive.

With `O=C1NC(=O)C(=Cc2ccc(C(=O)NC3CCN(c4cc([N+](=O)[O-])ccn4)CC3)cc2)C(=O)N1`, the result in data set [1] and in data set [2] was inactive.

Regarding `O=C1NC(=O)C(=Cc2ccc(OC3CCN(C(=O)c4cccc5c4OC(F)(F)O5)CC3)c(F)c2)C(=O)N1`, the outcome in data set [1] and in data set [2] was inactive.

Turning to `CN(CCOc1ccc(CC2SC(=O)NC2=O)cc1)c1ccccn1` (centres undefined) [ROSIGLITAZONE], the Activity in data set [3] stood at 236 pg/mL; in data set [5], 118.8 pg/mL. The result in data set [4] and in data set [2] was Active.

On to `O=C1NC(=O)C(=Cc2ccc(CNC3CCN(c4ccc([N+](=O)[O-])cn4)CC3)cc2)C(=O)N1`, for which the outcome in data set [1] and in data set [2] was inactive.

For `O=C1NC(=O)C(=Cc2ccc(OC3CCN(C(=O)c4ccc(OC(F)F)cc4)CC3)c(F)c2)C(=O)N1`, the result in data set [4] and in data set [2] was Active.

As for `O=C1NC(=O)C(=Cc2ccc(OC3CCN(C(=O)c4ccncc4)CC3)cc2)C(=O)N1`, the outcome in data set [3], in data set [4] and in data set [2] was Active. The result in data set [5] was inactive.

Regarding `O=C1NC(=O)C(=Cc2ccc(OC3CCN(C(=O)c4cccnc4)CC3)cc2)C(=O)N1`, the result in data set [1] and in data set [2] was inactive.

For the origin of these results see ChEMBL document CHEMBL2176990, “Synthesis and biological evaluation of 5-benzylidenepyrimidine-2,4,6(1H,3H,5H)-trione derivatives for the treatment of obesity-related nonalcoholic fatty liver disease” (J Med Chem, 2012).
